Source: PubChem (The Scripps Research Institute Molecular Screening Center)
In the library only some 3.3% were active in any assay of this set; here they are far more common.
rCAG RNA binder: binders of r(CAG) RNA repeats, primary screen, biochemical, fluorescence; r(CAG) RNA repeat, TO-PRO-1 dye displacement fluorescence; inhibition, % at 3 µM; 1.3% of 370,000 active; AID 651821, 2012;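 active means inhibition above the plate cutoff, the mean of all test compounds on that plate plus 3 SD, cut at about 35% in these data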;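 further: 0% = DMSO alone and 100% = 100 µM mitoxantrone as full dye displacement; higher means more dye released from RNA so lower well fluorescence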
mABHD4 FP: ABHD4 inhibitors, primary screen, biochemical, fluorescence polarization, mouse. purified mABHD4, FP-Rh probe fluorescence polarization. inhibition, % at 8.92 µM. 0.54% of 370,000 active. AID 720543, 2013;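 active means inhibition exceeding the mean over every tested compound plus 3 SD, cut at about 30% in these data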;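 further: 0% = plate median of compound wells and 100% = S159A mutant with DMSO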
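Assay system: wild-type mouse ABHD4 protein; compound: single nominal dose of 8.92 µM, 0.89% DMSO final; schedule: 45 min + 60 min at 25 °C; measured by: FP readout, ex 525 nm / em 598 nm; evaluation: % inhibition of FP-Rh probe binding versus controls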
PRMT1 inh: PRMT1 methyltransferase inhibitors, primary screen, biochemical, fluorescence polarization; AID 652257, 2013; Protein arginine N-methyltransferase 1 (Homo sapiens), Q99873; inhibition, % at 2.79 µM; 1.3% of 370,000 active; recombinant PRMT1, activity-based probe fluorescence polarization;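 active means inhibition above about 21% made by adding two undisclosed values, limit read from the data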
Target sequence (Q99873 whole entry, looked up): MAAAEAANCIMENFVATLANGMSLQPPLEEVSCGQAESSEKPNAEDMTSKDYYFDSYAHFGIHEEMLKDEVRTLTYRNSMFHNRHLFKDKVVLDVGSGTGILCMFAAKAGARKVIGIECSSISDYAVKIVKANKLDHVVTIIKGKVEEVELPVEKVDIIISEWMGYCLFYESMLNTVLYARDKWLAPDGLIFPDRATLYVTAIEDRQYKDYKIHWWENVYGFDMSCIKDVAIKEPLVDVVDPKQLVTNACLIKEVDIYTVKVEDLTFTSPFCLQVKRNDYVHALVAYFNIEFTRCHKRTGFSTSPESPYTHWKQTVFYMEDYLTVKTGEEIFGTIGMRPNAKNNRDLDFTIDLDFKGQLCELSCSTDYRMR
HTRA1 inh: HTRA1 serine protease inhibitors, primary screen, biochemical, fluorescence polarization, HTS; inhibition, % at 5.96 µM; 0.5% of 340,000 active; recombinant HTRA1, FP-rhodamine activity-based probe; in the data active means inhibition above about 36%;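 further: 0% = enzyme with DMSO and 100% = wells lacking enzyme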
SIAE inh: human SIAE inhibitors, primary screen, biochemical, fluorescence polarization, FP-Rh probe, 1536-well HTS; inhibition, % at 9.66 µM; SIAE FP-Rh probe binding; 0.69% of 370,000 active; Sialate O-acetylesterase (Homo sapiens), Q9HAT2; AID 1053197, 2014;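 active means inhibition above a cutoff: mean of compounds within the control limits plus 3 SD of those, cut at about 17% in these data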;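 further: 0% = plate median of compound wells and 100% = probe without SIAE protein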
HTRA1 conf: HTRA1 protease inhibitors, retest, confirmation, biochemical, fluorescence polarization | recombinant HTRA1, FP-rhodamine activity-based probe | inhibition, % at 5.96 µM | 66% of 1,600 active | AID 540248, 2011 | shares compounds with HTRA1 inh;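 active means mean inhibition over three repeats above a set limit taken from the earlier primary screen, cut at about 37% in these data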;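 further: 0% = HTRA1 with DMSO and 100% = wells lacking HTRA1; inhibitors block probe binding so polarization drops and inhibition rises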
rCAG bind conf: small molecules binding CAG repeat RNA – biochemical, fluorescence, confirmation; 70% of 4,300 active; inhibition, % at 3 µM; r(CAG) RNA repeat, TO-PRO-1 dye displacement fluorescence; AID 652065, 2013; shares compounds with rCAG RNA binder;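 active means inhibition above a per-plate cutoff, the mean inhibition of sample wells plus 3 SD, cut at about 35% in these data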;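 further: loss of TO-PRO-1 fluorescence as compound displaces dye from 1x1 AA loop RNA; 0% = DMSO only wells and 100% = 100 µM mitoxantrone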
dCAG dye counter: displacement of TO-PRO-1 from CAG DNA duplex, counter-screen for rCAG RNA repeat binder project, biochemical, fluorescence, TO-PRO-1 dye, d(CAG) DNA oligo. shares compounds with rCAG RNA binder. d(CAG) DNA oligo TO-PRO-1 dye displacement. inhibition, % at 3 µM. 94% of 4,300 active;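 active means inhibition above its plate's cutoff, the mean test-well inhibition plus 3 SD, cut at about 4.8% in these data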;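 further: 0% = DNA dye mix with DMSO and 100% = 100 µM mitoxantrone; hits displace the dye from DNA and so lower well fluorescence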
ABHD4 confirm: ABHD4 inhibitors, retest, confirmation, biochemical, fluorescence polarization, mouse. shares compounds with mABHD4 FP. 55% of 1,800 active. purified mABHD4, FP-Rh probe fluorescence polarization. inhibition, % at 8.92 µM. AID 720658, 2013;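 active means mean inhibition across replicates above the hit cutoff set in the primary screen, cut at about 30% in these data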;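 further: 0% = wild-type ABHD4 with DMSO and 100% = catalytically dead S159A mutant with DMSO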
* marks the source's active call; other numbers are inactive results.

For CCNc1ccc(Br)cc(C(=O)/C=C/c2ccc3c(c2)OCO3)c1=O the results were rCAG RNA binder 39*, mABHD4 FP 38*, PRMT1 inh 38*, HTRA1 inh 52*, SIAE inh 12, HTRA1 conf 27, rCAG bind conf 36*, dCAG dye counter 18* and ABHD4 confirm 45*.
Oc1ccccc1/C=N/n1c(COc2ccccc2)n[nH]c1=S was read as rCAG RNA binder 11, mABHD4 FP -11, PRMT1 inh 8, HTRA1 inh 4 and SIAE inh -4.
Screening Oc1ccc(-c2csc(-c3ccccc3)n2)cc1O returned rCAG RNA binder 24, mABHD4 FP 31*, PRMT1 inh 11, HTRA1 inh 59*, SIAE inh 8, HTRA1 conf 48* and ABHD4 confirm 31*.
`O=[N+]([O-])c1cc(Br)c(O)c(/C=N/Nc2nnnn2-c2cccc3ccccc23)c1` gave rCAG RNA binder 92*, mABHD4 FP 39*, PRMT1 inh 5, HTRA1 inh 24, SIAE inh 16, rCAG bind conf 89*, dCAG dye counter 63* and ABHD4 confirm 65*.
For O=C1C=C(NCCc2cc(Br)c(O)c(Br)c2)C(=O)c2ncccc21 the results were rCAG RNA binder 12, mABHD4 FP 48*, PRMT1 inh 13, HTRA1 inh 53*, SIAE inh 10, HTRA1 conf 43* and ABHD4 confirm 51*.
Screening O=C(/C=C/c1ccc(O)c(O)c1)NC(=O)c1ccccc1O returned rCAG RNA binder 7, mABHD4 FP 57*, PRMT1 inh 13, HTRA1 inh 65*, SIAE inh 1, HTRA1 conf 62* and ABHD4 confirm 36*.
Nc1cccc2c(O)cccc12 was read as rCAG RNA binder 4, mABHD4 FP 42*, PRMT1 inh 17, HTRA1 inh 40*, SIAE inh 11, HTRA1 conf 12 and ABHD4 confirm 51*.
O=C1C(=O)N(Cc2ccc(-c3ccc(Cl)nc3)cc2)c2ccc(OC(F)(F)F)cc21 was read as mABHD4 FP 4, PRMT1 inh 5 and SIAE inh 9.
`O=C1CC(N(O)c2ccccc2)C(=O)N1c1ccc(Cl)c(Cl)c1` (stereo unspecified) gave rCAG RNA binder 21, mABHD4 FP 46*, PRMT1 inh 12, HTRA1 inh 60*, SIAE inh 7, HTRA1 conf 0 and ABHD4 confirm 89*.
For COc1cc2c(cc1OC)C(c1ccccc1)N(C(=O)CCl)CC2 (stereo unspecified) the results were rCAG RNA binder -5, mABHD4 FP 8, PRMT1 inh 2, HTRA1 inh 6 and SIAE inh 2.
`Cc1cccc(N=NC(=S)NNc2cccc(C)c2)c1` gave rCAG RNA binder 6, mABHD4 FP 32*, PRMT1 inh -4, HTRA1 inh 36*, SIAE inh 6, HTRA1 conf 45* and ABHD4 confirm 58*.
`O=C(CCc1ccccc1-c1ccccc1CCNC(=O)c1ccc(F)c(F)c1)NCc1ccccc1` gave rCAG RNA binder -1, mABHD4 FP 3, PRMT1 inh -4 and SIAE inh -1.
`CN1C(=O)S/C(=C/c2cccnc2)C1=O` gave rCAG RNA binder 2, mABHD4 FP -3, PRMT1 inh -2, HTRA1 inh 5 and SIAE inh 2.
For CC(=O)N1CCN(c2ncnc3sc(-c4ccccc4)cc23)CC1 the results were rCAG RNA binder -4, mABHD4 FP -2, PRMT1 inh -6, HTRA1 inh 10 and SIAE inh -9.
For Cc1ccccc1NC(=O)C1CCCN1S(=O)(=O)c1cccnc1 (stereo unspecified) the results were rCAG RNA binder 2, mABHD4 FP 5, PRMT1 inh -2 and SIAE inh -2.
For O=C(NCc1ccc(C(F)(F)F)cc1)c1ccc(-c2ccc(F)c(F)c2)c2ccoc12 the results were rCAG RNA binder 3, mABHD4 FP -17, PRMT1 inh 4 and SIAE inh -17.
Screening CCc1ccc(-n2cc(-c3ccc([N+](=O)[O-])cc3)[nH]c2=S)cc1 returned rCAG RNA binder 10, mABHD4 FP 0, PRMT1 inh 4, HTRA1 inh 1 and SIAE inh -1.
For CCOc1ccccc1N1C(=O)CC(Nc2ccc(N3CCOCC3)cc2)C1=O (stereo unspecified) the results were rCAG RNA binder 13, mABHD4 FP 46*, PRMT1 inh 5, HTRA1 inh 44*, SIAE inh 9, HTRA1 conf 14 and ABHD4 confirm 9.
Screening CNc1ccc(Br)cc(C(=O)/C=C/c2cccc(OC)c2)c1=O returned rCAG RNA binder 36*, mABHD4 FP 37*, PRMT1 inh 27*, HTRA1 inh 40*, SIAE inh 8, HTRA1 conf -1, rCAG bind conf 37*, dCAG dye counter 16* and ABHD4 confirm 43*.
For O=C1c2ccccc2C(=O)c2c1ccc(O)c2O the results were rCAG RNA binder 10, mABHD4 FP 74*, HTRA1 inh 76*, SIAE inh 19*, HTRA1 conf 93* and ABHD4 confirm 88*.
For COc1ccccc1N1C(=O)CC(Nc2ccc(N3CCOCC3)cc2)C1=O (stereo unspecified) the results were rCAG RNA binder 13, mABHD4 FP 46*, PRMT1 inh 22*, HTRA1 inh 44*, SIAE inh 14, HTRA1 conf 8 and ABHD4 confirm 7.
O=C(O)c1ccc(NC2=C/C(=N/S(=O)(=O)c3cccs3)c3ccccc3C2=O)cc1 was read as rCAG RNA binder 17, mABHD4 FP 37*, PRMT1 inh 1, HTRA1 inh 42*, SIAE inh 3, HTRA1 conf 46* and ABHD4 confirm 78*.
